Assay results reported in ChEMBL document CHEMBL4351006, “A new exploration towards aminothiazolquinolone oximes as potentially multi-targeting antibacterial agents: Design, synthesis and evaluation acting on microbes, DNA, HSA and topoisomerase IV” (Eur J Med Chem, 2019).
Values after ≈ are worked out from the molar mass of the structure shown. Active and inactive are the calls of the source. No cut-off for these calls is given here.

Tests used:
[1] = test system: Aspergillus fumigatus; test: Antifungal activity against Aspergillus fumigatus assessed as reduction in fungal cell viability incubated for 24 hrs by two fold serial dilution method; format: functional
Procedure, shortened: (§1)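 Broth two-fold serial dilution run to CLSI guidelines. Chloromycin, norfloxacin and fluconazole served as reference drugs.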

[2] = test system: Staphylococcus aureus; test: Antibacterial activity against methicillin resistant Staphylococcus aureus N315 assessed as reduction in bacterial cell viability incubated for 24 hrs by two fold serial dilution method; format: functional; details: N315, 24 h
Procedure, shortened: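 MIC by two-fold serial dilution following CLSI, with chloromycin and norfloxacin as reference drugs.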

[3] = biological target: T1, Albumin (Homo sapiens, UniProt P02768); test: Binding affinity to HSA assessed as Stern-Volmer quenching constant at 286 K by fluorescence spectroscopy; format: ADME; details: isolated protein
T1 sequence (P02768 whole entry): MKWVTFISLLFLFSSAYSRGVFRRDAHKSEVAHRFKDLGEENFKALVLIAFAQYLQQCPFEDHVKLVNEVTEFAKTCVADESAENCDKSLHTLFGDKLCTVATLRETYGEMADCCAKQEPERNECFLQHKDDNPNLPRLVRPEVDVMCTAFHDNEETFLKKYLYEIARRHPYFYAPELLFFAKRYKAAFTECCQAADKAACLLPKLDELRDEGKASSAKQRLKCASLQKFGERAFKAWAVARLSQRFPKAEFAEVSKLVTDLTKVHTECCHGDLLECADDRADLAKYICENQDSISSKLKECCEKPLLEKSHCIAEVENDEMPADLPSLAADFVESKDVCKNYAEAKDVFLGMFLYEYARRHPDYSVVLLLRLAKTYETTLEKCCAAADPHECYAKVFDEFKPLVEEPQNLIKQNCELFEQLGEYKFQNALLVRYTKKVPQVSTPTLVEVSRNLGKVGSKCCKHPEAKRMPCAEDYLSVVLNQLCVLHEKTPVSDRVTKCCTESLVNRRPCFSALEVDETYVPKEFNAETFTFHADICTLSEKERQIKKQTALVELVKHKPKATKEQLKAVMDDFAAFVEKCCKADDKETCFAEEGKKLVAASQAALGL

[4] = test system: Staphylococcus aureus; test: Induction of membrane permeabilization in methicillin resistant Staphylococcus aureus assessed as increase in fluorescence intensity at 12 times of MIC incubated for 2 hr by propidium iodide staining based fluorescence microscopy; format: functional, organism-based
Procedure, shortened: (§2)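 MRSA cells were treated with the compound and stained with propidium iodide, which enters cells with damaged membranes and fluoresces on binding DNA. Fluorescence intensity was followed over time against untreated bacteria.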

[5] = test system: Staphylococcus aureus; test: Antibacterial activity against methicillin resistant Staphylococcus aureus N315 assessed as reduction in bacterial cell viability in presence of cefixime incubated for 24 hrs by two fold serial dilution method; format: functional; details: N315, 24 h
[6] = test system: Calf thymus DNA; test: Binding affinity to calf thymus DNA by UV-visible spectrophotometric method; format: nucleic-acid assay; details: Bos taurus
[7] = test system: Acinetobacter baumannii; test: Antibacterial activity against Acinetobacter baumannii assessed as reduction in bacterial cell viability incubated for 24 hrs by two fold serial dilution method; format: functional; procedure, shortened: as §1
[8] = test system: Staphylococcus aureus; test: Potency index, ratio of MIC of chloromycin to MIC of compound for antibacterial activity against methicillin resistant Staphylococcus aureus N315 assessed as reduction in bacterial cell viability incubated for 24 hrs by two fold serial dilution method; format: functional
[9] = biological target: T1, Albumin; test: Binding affinity to HSA assessed as change in gibbs free energy at 286 K by Van't Hoff plot analysis; format: ADME; details: isolated protein
[10] = test system: Staphylococcus aureus; test: Antibacterial activity against Staphylococcus aureus ATCC 29213 assessed as reduction in bacterial cell viability incubated for 24 hrs by two fold serial dilution method; format: functional; details: ATCC 29213, 24 h; procedure, shortened: as §1
[11] = biological target: T1, Albumin; test: Binding affinity to HSA assessed as quenching constant at 298 K by fluorescence spectroscopy; format: ADME; details: isolated protein
[12] = biological target: T1, Albumin; test: Binding affinity to HSA assessed as binding constant at 310 K by fluorescence spectroscopy based Scatchard method; format: ADME; details: isolated protein
[13] = test system: Staphylococcus aureus; test: Induction of membrane permeabilization in methicillin resistant Staphylococcus aureus assessed as increase in fluorescence intensity steady state at 12 times of MIC after 100 mins by propidium iodide staining based fluorescence microscopy; format: functional, organism-based; procedure, shortened: as §2
[14] = biological target: T1, Albumin; test: Binding affinity to HSA assessed as change in entropy at 298 K by Van't Hoff plot analysis; format: ADME; details: isolated protein
[15] = test system: Pseudomonas aeruginosa; test: Antibacterial activity against Pseudomonas aeruginosa ATCC 27853 assessed as reduction in bacterial cell viability incubated for 24 hrs by two fold serial dilution method; format: functional; details: ATCC 27853, 24 h; procedure, shortened: as §1
[16] = test system: Candida albicans; test: Synergistic antifungal activity against Candida albicans assessed as FICI in presence of fluconazole incubated for 24 hrs by two fold serial dilution method
[17] = test system: Candida tropicalis; test: Antifungal activity against Candida tropicalis assessed as reduction in fungal cell viability incubated for 24 hrs by two fold serial dilution method; format: functional; procedure, shortened: as §1
[18] = biological target: T1, Albumin; test: Binding affinity to HSA assessed as Stern-Volmer quenching constant at 298 K by fluorescence spectroscopy; format: ADME; details: isolated protein
[19] = test system: Enterococcus faecalis; test: Antibacterial activity against Enterococcus faecalis assessed as reduction in bacterial cell viability incubated for 24 hrs by two fold serial dilution method; format: functional; procedure, shortened: as §1
[20] = test system: Staphylococcus aureus; test: Antibacterial activity against Staphylococcus aureus assessed as reduction in bacterial cell viability incubated for 24 hrs by two fold serial dilution method; format: functional; procedure, shortened: as §1
[21] = test system: Staphylococcus aureus; test: Antibacterial activity against methicillin resistant Staphylococcus aureus assessed as change in drug resistance after 16 serial passages in presence of cefixime at 0.5 times of MIC incubated for 12 hrs by serial dilution method; format: functional, organism-based
[22] = Cytotoxicity against human A549 cells assessed as cell viability upto 139.52 uM incubated for 24 hrs by MTT assay relative to control; format: cell-based; details: read-out: Activity
Procedure, shortened: (§3)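 MTT viability assay in A549 and BEAS-2B cells, with doxorubicin at 0.50 μM as positive control. Viability is plotted with standard deviation from three independent experiments.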

[23] = test system: Candida parapsilosis; test: Antifungal activity against Candida parapsilosis ATCC 22019 assessed as reduction in fungal cell viability incubated for 24 hrs by two fold serial dilution method; details: Lodderomyces parapsilosis, ATCC 22019, 24 h
[24] = test system: Staphylococcus aureus; test: Antibacterial activity against methicillin resistant Staphylococcus aureus assessed as fold change after 16 serial passages at 0.5 times of MIC incubated for 12 hrs by sequential passaging method; format: functional
[25] = biological target: T1, Albumin; test: Binding affinity to HSA assessed as binding constant at 298 K by fluorescence spectroscopy based Scatchard method; format: ADME; details: isolated protein
[26] = biological target: T1, Albumin; test: Binding affinity to HSA assessed as change in enthalpy at 298 K by Van't Hoff plot analysis; format: ADME; details: isolated protein
[27] = test system: Pseudomonas aeruginosa; test: Antibacterial activity against Pseudomonas aeruginosa assessed as reduction in bacterial cell viability incubated for 24 hrs by two fold serial dilution method; format: functional; procedure, shortened: as §1
[28] = test system: Calf thymus DNA; test: Competitive binding affinity to calf thymus DNA assessed as inhibition of binding of neutral red by UV-visible spectrophotometric method; format: nucleic-acid assay; details: Bos taurus
[29] = test system: Candida tropicalis; test: Synergistic antifungal activity against Candida tropicalis assessed as FICI in presence of fluconazole incubated for 24 hrs by two fold serial dilution method
[30] = biological target: T1, Albumin; test: Binding affinity to HSA assessed as binding constant at 286 K by fluorescence spectroscopy based Scatchard method; format: ADME; details: isolated protein
[31] = test system: Staphylococcus aureus; test: Antibacterial activity against Staphylococcus aureus ATCC 25923 assessed as reduction in bacterial cell viability incubated for 24 hrs by two fold serial dilution method; format: functional; details: ATCC 25923, 24 h; procedure, shortened: as §1
[32] = test system: Staphylococcus aureus; test: Potency index, ratio of MIC of norfloxacin to MIC of compound for antibacterial activity against methicillin resistant Staphylococcus aureus N315 assessed as reduction in bacterial cell viability incubated for 24 hrs by two fold serial dilution method; format: functional
[33] = biological target: T1, Albumin; test: Binding affinity to HSA assessed as quenching constant at 286 K by fluorescence spectroscopy; format: ADME; details: isolated protein
[34] = test system: Candida tropicalis; test: Antifungal activity against Candida tropicalis assessed as reduction in fungal cell viability in presence of fluconazole incubated for 24 hrs by two fold serial dilution method
[35] = test system: Staphylococcus aureus; test: Synergistic antibacterial activity against Staphylococcus aureus assessed as FICI in presence of cefixime incubated for 24 hrs by two fold serial dilution method; format: functional
[36] = test system: Escherichia coli; test: Antibacterial activity against Escherichia coli assessed as reduction in bacterial cell viability incubated for 24 hrs by two fold serial dilution method; format: functional; procedure, shortened: as §1
[37] = Cytotoxicity against human BEAS2B cells assessed as cell viability upto 139.52 uM incubated for 24 hrs by MTT assay relative to control; format: cell-based; details: BEAS-2B cells, read-out: Activity; procedure, shortened: as §3
[38] = biological target: T1, Albumin; test: Binding affinity to HSA assessed as change in gibbs free energy at 298 K by Van't Hoff plot analysis; format: ADME; details: isolated protein
[39] = test system: Klebsiella pneumoniae; test: Synergistic antibacterial activity against Klebsiella pneumoniae assessed as FICI in presence of cefixime incubated for 24 hrs by two fold serial dilution method; format: functional
[40] = biological target: T1, Albumin; test: Binding affinity to HSA assessed as change in gibbs free energy at 310 K by Van't Hoff plot analysis; format: ADME; details: isolated protein
[41] = test system: Klebsiella pneumoniae; test: Antibacterial activity against Klebsiella pneumoniae assessed as reduction in bacterial cell viability in presence of cefixime incubated for 24 hrs by two fold serial dilution method; format: functional
[42] = test system: Candida albicans; test: Antifungal activity against Candida albicans ATCC 90023 assessed as reduction in fungal cell viability incubated for 24 hrs by two fold serial dilution method; format: functional; details: ATCC 90023, 24 h; procedure, shortened: as §1
[43] = test system: Escherichia coli; test: Antibacterial activity against Escherichia coli ATCC 25922 assessed as reduction in bacterial cell viability incubated for 24 hrs by two fold serial dilution method; format: functional; details: ATCC 25922, 24 h; procedure, shortened: as §1
[44] = test system: Staphylococcus aureus; test: Antibacterial activity against Staphylococcus aureus assessed as reduction in bacterial cell viability in presence of cefixime incubated for 24 hrs by two fold serial dilution method; format: functional
[45] = test system: Klebsiella pneumoniae; test: Antibacterial activity against Klebsiella pneumoniae assessed as reduction in bacterial cell viability incubated for 24 hrs by two fold serial dilution method; format: functional; procedure, shortened: as §1
[46] = biological target: T1, Albumin; test: Binding affinity to HSA assessed as quenching constant at 310 K by fluorescence spectroscopy; format: ADME; details: isolated protein
[47] = test system: Candida albicans; test: Antifungal activity against Candida albicans assessed as reduction in fungal cell viability in presence of fluconazole incubated for 24 hrs by two fold serial dilution method
[48] = test system: Candida albicans; test: Antifungal activity against Candida albicans assessed as reduction in fungal cell viability incubated for 24 hrs by two fold serial dilution method; format: functional; procedure, shortened: as §1
[49] = biological target: T1, Albumin; test: Binding affinity to HSA assessed as Stern-Volmer quenching constant at 310 K by fluorescence spectroscopy; format: ADME; details: isolated protein

CCn1cc(-c2csc(N)n2)c(=O)c2cc(F)c(N3CCN(C/C(C)=N/OC)CC3)cc21 gave an MIC [1] of 35 µM (≈ 16 µg/mL), an MIC [2] of 9 µM (≈ 4.13 µg/mL) and a KSV [3] of 1.89 ×10⁵ L/mol. For the same compound, the Activity [4] was “Active”, the MIC [5] was 4.36 µM and the K [6] was 2.51 ×10⁴ L/mol. For the same compound, the MIC [7] was 279 µM (≈ 128 µg/mL), the Ratio [8] was 5 and the deltaG [9] was -27.231 kJ/mol. The MIC [10] was 140 µM (≈ 64.2 µg/mL), the Kq [11] was 2.8 ×10¹³ L/mol/s and the Kb [12] was 1.44 ×10⁵ L/mol. The Activity [13] was “Active”, the deltaS [14] was -6.247 J/mol.K and the MIC [15] was 35 µM (≈ 16 µg/mL). For the same compound, the “fractional inhibitory concentration index (FICI)” value [16] was 0.281, the MIC [17] was 70 µM (≈ 32.1 µg/mL) and the KSV [18] was 1.79 ×10⁵ L/mol. For the same compound, the MIC [19] was 70 µM (≈ 32.1 µg/mL), the MIC [20] was 35 µM (≈ 16 µg/mL) and the Activity [21] was “inactive”. For the same compound, the viability at 24 h [22] was > 75%, the MIC [23] was 70 µM (≈ 32.1 µg/mL) and the “fold change (FC)” value [24] was “inactive”. It also gave a Kb [25] of 1.63 ×10⁵ L/mol, a deltaH [26] of -29.018 kJ/mol and an MIC [27] of 70 µM (≈ 32.1 µg/mL). For the same compound, the Activity [28] was “Active”, the “fractional inhibitory concentration index (FICI)” value [29] was 1.25 and the Kb [30] was 1.81 ×10⁵ L/mol. The MIC [31] was 17 µM (≈ 7.8 µg/mL), the Ratio [32] was 2 and the Kq [33] was 2.95 ×10¹³ L/mol/s. For the same compound, the MIC [34] was 17.4 µM, the “fractional inhibitory concentration index (FICI)” value [35] was 0.5 and the MIC [36] was 70 µM (≈ 32.1 µg/mL). The viability at 24 h [37] was > 75%, the deltaG [38] was -27.156 kJ/mol and the “fractional inhibitory concentration index (FICI)” value [39] was 0.625. For the same compound, the deltaG [40] was -27.081 kJ/mol, the MIC [41] was 8.72 µM and the MIC [42] was 17 µM (≈ 7.8 µg/mL). For the same compound, the MIC [43] was 35 µM (≈ 16 µg/mL), the MIC [44] was 8.72 µM and the MIC [45] was 70 µM (≈ 32.1 µg/mL). It also gave a Kq [46] of 2.45 ×10¹³ L/mol/s, an MIC [47] of 2.18 µM and an MIC [48] of 70 µM (≈ 32.1 µg/mL). For the same compound, the KSV [49] was 1.57 ×10⁵ L/mol.
